Tests used:
Assay type in all cases: ADME, organism-based
[1] = Volume of distribution at steady state in Lewis rat at 1 mg/kg, iv; parameters: dose 1 mg/kg, route intravenous; conditions: in vivo, read-out: Vdss
In short: (§1)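 Male Lewis rats were given a single intravenous 1 mg/kg or oral 3 mg/kg dose. Plasma levels were measured by LC-MS/MS on a 5 min formic acid water/acetonitrile gradient. Clearance, steady-state volume, terminal half-life and oral bioavailability were derived from the concentration-time profiles.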

[2] = Oral bioavailability in Lewis rat at 3 mg/kg; conditions: in vivo; in short: as §1
[3] = Half life in Lewis rat at 1 mg/kg, iv; parameters: dose 1 mg/kg, route intravenous; conditions: in vivo; in short: as §1
[4] = Plasma clearance in Lewis rat at 1 mg/kg, iv; parameters: dose 1 mg/kg, route intravenous; in short: as §1

Cc1nnc(-c2ccc(C)c(-c3ccc(C(=O)NCC4CC4)cc3)c2)o1
Vd [1]: 2 L/kg | bioavailability [2]: 50% | half-life [3]: 9 h | clearance [4]: < 10 mL/min/kg

From ChEMBL document CHEMBL1143258, “Biphenyl amide p38 kinase inhibitors 2: Optimisation and SAR” (Bioorg Med Chem Lett, 2008)
